Laboratory results as given in ChEMBL document CHEMBL3739352, “Anticonvulsant activity, crystal structures, and preliminary safety evaluation of N-trans-cinnamoyl derivatives of selected (un)modified aminoalkanols” (Eur J Med Chem, 2016).
Active and inactive are the calls of the source. The rule behind the calls is not given here.

Tests used:
Rattus norvegicus [1] = test: Neurotoxicity in Sprague-Dawley rat at 30 mg/kg, po after 2 hrs; format: toxicity, organism-based; conditions: in vivo
Summary of the method: (§1)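 Sprague-Dawley rats were given 30 mg/kg orally in 0.5% methylcellulose. Neurotoxicity was checked at 0.25, 0.5, 1.0, 2.0 and 4 h after dosing. Results are given as number of rats showing neurotoxicity/number tested.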

Rattus norvegicus [2] = test: Anticonvulsant activity in Sprague-Dawley rat assessed as protection against maximal electroshock-induced seizures at 30 mg/kg, po after 1 hr; format: functional, organism-based
Summary of the method: (§2)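 Sprague-Dawley rats were given 30 mg/kg p.o. in 0.5% methylcellulose. Maximal electroshock was applied at 0.25, 0.5, 1.0, 2.0 and 4 h after dosing. Results are reported as number of rats protected / number tested.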

Rattus norvegicus [3] = test: Anticonvulsant activity in Sprague-Dawley rat assessed as protection against maximal electroshock-induced seizures at 30 mg/kg, po after 0.25 hrs; format: functional, organism-based; summary of the method: as §2
Rattus norvegicus [4] = test: Neurotoxicity in Sprague-Dawley rat at 30 mg/kg, po after 1 hr; format: toxicity, organism-based; conditions: in vivo; summary of the method: as §1
Rattus norvegicus [5] = test: Neurotoxicity in Sprague-Dawley rat at 30 mg/kg, po after 0.25 hrs; format: toxicity, organism-based; conditions: in vivo; summary of the method: as §1
Rattus norvegicus [6] = test: Anticonvulsant activity in Sprague-Dawley rat assessed as protection against maximal electroshock-induced seizures at 30 mg/kg, po after 4 hrs; format: functional, organism-based; summary of the method: as §2
in vitro = conditions: human, HepG2 cells
Rattus norvegicus [7] = test: Anticonvulsant activity in po dosed Sprague-Dawley rat assessed as protection against maximal electroshock-induced seizures after 0.5 hrs; format: functional
Summary of the method: (§3)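 Sprague-Dawley rats received graded oral doses suspended or dissolved in 0.5% methylcellulose. Challenge was maximal electroshock or subcutaneous pentetrazol at the stated time after dosing.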

Rattus norvegicus [8] = test: Anticonvulsant activity in po dosed Sprague-Dawley rat assessed as protection against subcutaneous dosed pentetrazol-induced seizures after 0.5 hrs; format: functional; summary of the method: as §3
Mus musculus [9] = test: Anticonvulsant activity in ip dosed albino Carworth Farms No.1 mouse assessed as protection against subcutaneous dosed pentetrazol-induced seizures after 0.25 hrs; format: functional; conditions: Carworth Farms No.1, 0.25 h
Summary of the method: (§4)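 Quantitative i.p. evaluation in Carworth Farms No.1 albino mice, with graded doses in 0.5% methylcellulose. MES, scPTZ or 6-Hz (32 mA) seizure tests were run at 0.25 h.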

Mus musculus [10] = test: Anticonvulsant activity in albino Carworth Farms No.1 mouse assessed as protection against 6-Hz electroshock-induced seizures at 100 mg/kg, ip after 0.5 hrs; format: functional, organism-based
Summary of the method: (§5)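 Carworth Farms No.1 albino mice were dosed i.p. at 100 mg/kg (0.5% methylcellulose solution or suspension). 6-Hz seizures were induced at 32 mA at 0.25, 0.5, 1.0, 2.0 and 4 h after injection. Results are given as animals protected / animals tested.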

HepG2 = test: Cytotoxicity against human HepG2 cells assessed as change in cell morphology after 48 hrs by inverted microscopic analysis; format: cell-based; conditions: hepg2, 48 h
Summary of the method: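 HepG2 cells in EMEM with 10% FBS and antibiotics were seeded at 5 × 10⁴ cells/cm². After 24 h the medium was replaced with fresh medium with or without compound. After 48 h, cells were imaged under interference modulation contrast at 37 °C, 5% CO₂.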

[11] = Hepatotoxicity against human HepG2 cells assessed as cell viability at 25 uM after 24 hrs by MTT assay relative to control; format: toxicity, cell-based; conditions: read-out: Activity
Summary of the method: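 HepG2 cells (EMEM, 10% FBS, 37 °C, 5% CO₂) were seeded at 1 × 10⁴ per well and cultured overnight. They were then exposed to increasing compound concentrations for 24 h. MTT reagent was added for 3 h and formazan crystals dissolved before reading. Data are mean ± SD of at least three independent experiments, relative to untreated control.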

[12] = Hepatotoxicity against human HepG2 cells assessed as cell viability at 50 uM after 24 hrs by MTT assay relative to control
[13] = Neurotoxicity in po dosed Sprague-Dawley rat after 0.5 hrs by rotarod test; format: toxicity, organism-based; conditions: in vivo
[14] = Protection index, ratio of TD50 for neurotoxicity in ip dosed albino Carworth Farms No.1 mouse to ED50 for anticonvulsant activity in ip dosed albino Carworth Farms No.1 mouse assessed as protection against subcutaneous dosed pentetrazol-induced seizures; format: toxicity, organism-based; conditions: in vivo, intraperitoneal, read-out: Ratio TD50/ED50
Summary of the method: (§6)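 Graded i.p. doses in 0.5% methylcellulose were given to albino Carworth Farms No.1 mice. ED50 was determined in MES, scPTZ or 6-Hz (32 mA) tests, and TD50 by rotarod. Both were reported with 95% confidence intervals. PI was calculated as TD50/ED50.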

[15] = Protection index, ratio of TD50 for neurotoxicity in po dosed Sprague-Dawley rat to ED50 for anticonvulsant activity in po dosed Sprague-Dawley rat assessed as maximal electroshock-induced seizures; format: toxicity, organism-based; conditions: in vivo
Mus musculus [16] = test: Anticonvulsant activity in ip dosed albino Carworth Farms No.1 mouse assessed as protection against maximal electroshock-induced seizures after 0.25 hrs; format: functional; conditions: Carworth Farms No.1, ip; summary of the method: as §4
[17] = Protection index, ratio of TD50 for neurotoxicity in ip dosed albino Carworth Farms No.1 mouse to ED50 for anticonvulsant activity in ip dosed albino Carworth Farms No.1 mouse assessed as protection against maximal electroshock-induced seizures; format: toxicity, organism-based; conditions: in vivo, read-out: Ratio TD50/ED50
Summary of the method: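 Graded i.p. doses in 0.5% methylcellulose were given to albino Carworth Farms No.1 mice. ED50 was determined in MES, scPTZ or 6-Hz (32 mA) tests, and TD50 by rotarod. PI was calculated as TD50/ED50.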

[18] = Neurotoxicity in ip dosed albino Carworth Farms No.1 mouse after 0.25 hrs by rotarod test; format: toxicity, organism-based; conditions: in vivo
Mus musculus [19] = test: Anticonvulsant activity in albino Carworth Farms No.1 mouse assessed as protection against 6-Hz electroshock-induced seizures at 100 mg/kg, ip after 4 hrs; format: functional, organism-based; summary of the method: as §5
[20] = Protection index, ratio of TD50 for neurotoxicity in po dosed Sprague-Dawley rat to ED50 for anticonvulsant activity in po dosed Sprague-Dawley rat assessed as subcutaneous dosed pentetrazol-induced seizures; format: toxicity, organism-based; conditions: in vivo
[21] = Hepatotoxicity against human HepG2 cells assessed as cell viability at 100 uM after 24 hrs by MTT assay relative to control
[22] = Protection index, ratio of TD50 for neurotoxicity in ip dosed albino Carworth Farms No.1 mouse to ED50 for anticonvulsant activity in ip dosed albino Carworth Farms No.1 mouse assessed as protection against 6-Hz electroshock-induced seizures; format: toxicity, organism-based; conditions: in vivo, read-out: Ratio TD50/ED50; summary of the method: as §6
Mus musculus [23] = test: Anticonvulsant activity in ip dosed albino Carworth Farms No.1 mouse assessed as protection against 6-Hz electroshock-induced seizures after 0.25 hrs; format: functional; conditions: Carworth Farms No.1, ip; summary of the method: as §4
Rattus norvegicus [24] = test: Anticonvulsant activity in po dosed Sprague-Dawley rat assessed as protection against maximal electroshock-induced seizures after 1 hr; format: functional; summary of the method: as §3
[25] = Neurotoxicity in po dosed Sprague-Dawley rat after 1 hr by rotarod test; format: toxicity, organism-based; conditions: in vivo
Rattus norvegicus [26] = test: Anticonvulsant activity in po dosed Sprague-Dawley rat assessed as protection against subcutaneous dosed pentetrazol-induced seizures after 1 hr; format: functional; summary of the method: as §3

Row | SMILES | Activity (Rattus norvegicus [1]) | Activity (Rattus norvegicus [2]) | Activity (Rattus norvegicus [3]) | Activity (Rattus norvegicus [4]) | Activity (Rattus norvegicus [5]) | Activity (Rattus norvegicus [6]) | viability at 24 h, 50 µM (in vitro) | ED50 (Rattus norvegicus [7]) | ED50 (Rattus norvegicus [8]) | ED50 (Mus musculus [9]) | Activity (Mus musculus [10]) | Activity (HepG2) | viability at 24 h, 25 µM [11] | viability at 24 h, 50 µM [12] | TD50 at 0.5 h [13] | selectivity ratio [14] | selectivity ratio [15] | TD50 at 0.25 h [18] | Activity (Mus musculus [19]) | viability at 24 h, 100 µM [21] | other results
1 | O=C(/C=C/c1ccccc1)N1CCC(O)CC1 | Non-toxic | inactive | inactive | Non-toxic | Non-toxic | inactive |  |  |  |  |  |  |  |  |  |  |  |  |  |  | 
2 | CC(O)CNC(=O)/C=C/c1ccccc1 (racemic) | Non-toxic | inactive | inactive | Non-toxic | Non-toxic | inactive | 98% | 22.8 mg/kg | 46.2 mg/kg | 77.1 mg/kg | Active | Non-toxic | 92.5% | 92.6% | > 500 mg/kg | 1.8 | > 11 | 136 mg/kg | inactive | 91.9% | ED50 (Mus musculus [16]): 47.1 mg/kg; selectivity ratio [17]: 2.9; selectivity ratio [20]: > 10.8
3 | CCC(O)CNC(=O)/C=C/c1ccccc1 (racemic) | Non-toxic | inactive | Active | Non-toxic | Non-toxic | inactive | 92% | 41.5 mg/kg | > 250 mg/kg |  |  | Non-toxic | 91.2% | 89.4% | > 500 mg/kg |  | > 12.1 |  | inactive | 85.9% | 
4 | CC(C)C(CO)NC(=O)/C=C/c1ccccc1 (racemic) | Non-toxic | inactive | inactive | Non-toxic | Non-toxic | inactive | 93% |  |  |  | Active | Non-toxic | 95.7% | 89.1% |  |  |  | 190 mg/kg | inactive | 82.2% | selectivity ratio [22]: 1.8; ED50 (Mus musculus [23]): 106 mg/kg
5 | CC(CO)NC(=O)/C=C/c1ccccc1 (racemic) | Non-toxic | inactive | inactive | Non-toxic | Non-toxic | inactive | 96% |  |  | 110 mg/kg |  | Non-toxic | 96.6% | 95% |  | 2 | > 8.1 | 223 mg/kg | inactive | 92.2% | ED50 (Rattus norvegicus [24]): 31 mg/kg; selectivity ratio [22]: 3.7; ED50 (Mus musculus [16]): 86.6 mg/kg; selectivity ratio [17]: 2.6; TD50 at 1 h [25]: > 250 mg/kg; ED50 (Mus musculus [23]): 60.9 mg/kg; ED50 (Rattus norvegicus [26]): > 250 mg/kg
